The values that follow come from ChEMBL document CHEMBL1153702, “Synthesis and cytotoxic activity of 2-methylimidazo[1,2-a]pyridine- and quinoline-substituted 2-aminopyrimidine derivatives” (Eur J Med Chem, 2010).

Active and inactive are the calls of the source. The calls are words filed in the database; no cut-off is given here.

Assay [1] deals with K562. The assay is described as follows: Cytotoxicity against human K562 cells at 50 uM after 48 hrs by SRB assay. The assay is classed as functional. The settings on record: for inhibition at 50 µM: K562, 48 h. In a few lines:
(§1)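 Cells in RPMI-1640 with 10% FCS at 37 °C, 5% CO2; 5–10 × 10^3 cells/well seeded 24 h, then exposed 48 h to 50 μM compound (DMSO stock; 5-fluorouracil at same concentration as positive control). TCA-fixed at 4 °C 1 h, stained with 0.4% SRB, dye solubilized in 10 mM Tris base, OD 515 nm; % growth inhibition, mean of three experiments in triplicate.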

Assay [2] deals with HCT-15. The assay is described as follows: Cytotoxicity against human HCT15 cells at 50 uM after 48 hrs by SRB assay. It counts as functional. As to conditions: for inhibition at 50 µM: HCT-15, 48 h. The procedure, abridged:
as §1
(Sulforhodamine B stains cellular protein and so reports cell mass.)

In assay [3] the target is Cyclin-dependent kinase 1/cyclin B1 (Homo sapiens) (UniProt P06493+P14635). As to conditions: at 7 µM.
Assay [4] concerns SK-LU-1. Kind of assay: Cell cycle arrest in human SK-LU-1 cells assessed as accumulation at G1 phase after 24 hrs by flow cytometry. It counts as functional. In general terms: A flow cytometer gives signals particle by particle.
Assay [5] has as its system MCF7. The assay is described as follows: Cell cycle arrest in human MCF7 cells assessed as accumulation at S phase after 24 hrs by flow cytometry. It counts as functional.
The subject of assay [6] is SK-LU-1. Kind of assay: Induction of apoptosis in human SK-LU-1 cells assessed as necrotic cells after 48 hrs using annexin-V-FITC/propidium iodide staining by flow cytometry. The assay is classed as functional, cell-based. In a few lines:
(§2)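 2.5 × 10^5 cells per well attached 24 h, then treated 48 h with compound or DMSO vehicle at the highest concentration used. Adherent plus floating cells washed in PBS, resuspended in annexin-binding buffer, stained with annexin V-FITC and propidium iodide 10 min in the dark at room temperature; 10,000 events analysed by flow cytometry, quadrants scoring apoptotic versus late apoptotic/necrotic cells.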

Assay [7] concerns SK-LU-1. Kind of assay: Induction of apoptosis in human SK-LU-1 cells assessed as apoptotic cells after 48 hrs using annexin-V-FITC/propidium iodide staining by flow cytometry. It counts as functional, cell-based. The procedure, abridged:
as §2

The subject of assay [8] is U-251. Kind of assay: Cytotoxicity against human U251 cells at 50 uM after 48 hrs by SRB assay. The assay is classed as functional. The settings on record: U-251, 48 h. The procedure, abridged:
as §1

Assay [9] has as its system MCF7. The assay is described as follows: Cell cycle arrest in human MCF7 cells assessed as accumulation at G1 phase after 24 hrs by flow cytometry. The assay is classed as functional.
Assay [10] concerns SK-LU-1. The assay is described as follows: Cytotoxicity against human SK-LU-1 cells after 48 hrs by SRB assay. It counts as functional, cell-based. As to conditions: SK-LU-1, 48 h. In a few lines:
(§3)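 SRB protein-staining assay: 5–10 × 10^3 cells/well in RPMI-1640/10% FCS, allowed 24 h to attach, then 48 h with compound dissolved from DMSO stock; TCA fixation, 0.4% SRB staining, Tris-solubilized dye read at 515 nm. IC50 from dose-response curve by non-linear regression; mean ± SD of three independent experiments.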

In assay [11] the test system is PC-3. The assay is described as follows: Cytotoxicity against human PC3 cells at 50 uM after 48 hrs by SRB assay. The assay is classed as functional. As to conditions: PC-3, 48 h. In a few lines: as §1
Assay [12] has as its system SK-LU-1. The assay is described as follows: Cell cycle arrest in human SK-LU-1 cells assessed as accumulation at G2/M phase after 24 hrs by flow cytometry. The assay is classed as functional.
Assay [13] concerns MCF7. Kind of assay: Cell cycle arrest in human MCF7 cells assessed as accumulation at G2/M phase after 24 hrs by flow cytometry. It counts as functional.
Assay [14] relates to MCF7. The assay is described as follows: Cytotoxicity against human MCF7 cells at 50 uM after 48 hrs by SRB assay. It counts as functional. The settings on record: MCF7, 48 h. In a few lines: as §1
In assay [15] the test system is MCF7. Kind of assay: Cytotoxicity against human MCF7 cells after 48 hrs by SRB assay. The assay is classed as functional, cell-based. The settings on record: MCF7, 48 h. The procedure, abridged:
as §3

Assay [16] relates to SK-LU-1. Kind of assay: Cytotoxicity against human SK-LU-1 cells at 50 uM after 48 hrs by SRB assay. It counts as functional. The settings on record: SK-LU-1, 48 h. The procedure, abridged:
as §1

Assay [17] has as its system SK-LU-1. Kind of assay: Cell cycle arrest in human SK-LU-1 cells assessed as accumulation at S phase after 24 hrs by flow cytometry. It counts as functional.

Chain of Cyclin-dependent kinase 1/cyclin B1 (Homo sapiens) (P06493 whole entry, looked up): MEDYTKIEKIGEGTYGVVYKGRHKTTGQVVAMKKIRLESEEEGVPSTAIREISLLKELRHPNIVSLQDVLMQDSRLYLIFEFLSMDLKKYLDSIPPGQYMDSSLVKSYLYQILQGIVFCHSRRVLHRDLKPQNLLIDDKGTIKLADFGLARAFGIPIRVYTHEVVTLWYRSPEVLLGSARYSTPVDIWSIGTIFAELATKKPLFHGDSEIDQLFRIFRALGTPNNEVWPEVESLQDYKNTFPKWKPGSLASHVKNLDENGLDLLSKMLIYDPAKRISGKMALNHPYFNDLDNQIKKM
Chain of Cyclin-dependent kinase 1/cyclin B1 (Homo sapiens) (P14635 whole entry, looked up): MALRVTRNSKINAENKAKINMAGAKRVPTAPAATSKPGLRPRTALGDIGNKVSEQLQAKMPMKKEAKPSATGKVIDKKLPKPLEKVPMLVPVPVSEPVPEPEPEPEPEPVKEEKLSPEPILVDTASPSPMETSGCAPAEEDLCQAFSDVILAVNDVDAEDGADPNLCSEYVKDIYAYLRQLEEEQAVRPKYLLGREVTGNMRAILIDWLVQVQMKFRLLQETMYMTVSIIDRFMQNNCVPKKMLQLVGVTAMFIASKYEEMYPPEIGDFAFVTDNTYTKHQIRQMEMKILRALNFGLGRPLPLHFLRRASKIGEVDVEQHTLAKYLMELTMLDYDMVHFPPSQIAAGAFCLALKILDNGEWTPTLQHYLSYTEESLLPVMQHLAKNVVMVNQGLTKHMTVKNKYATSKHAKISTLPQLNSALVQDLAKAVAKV

`Cc1ccc(Nc2nccc(-c3ccnc4ccccc34)n2)cc1`: the inhibition – broadly, the change of the read-out against control, counted positive when it falls – at 50 µM turned out to be 50.9% in assay [1]; 100% in [2]; 100% in [8]; 100% in [11]; 100% in [14]; 100% in [16]. The molecule also displayed an inhibition in assay [3] of 75%. For the same molecule, the Activity was 8.1% in assay [4]; 15.1% in [5]; 18.7% in [9]; 74% in assay [12]; 64.7% in assay [13]; 22% in assay [17]. The result in assay [6] was inactive. Also, in assay [7], the result was Active. Besides, the IC50 – broadly, the midpoint of a concentration-inhibition curve – in assay [10] came out at 1400 nM; in assay [15], 600 nM.
As for `Cc1nc2ccccn2c1-c1ccnc(Nc2ccc(C(F)(F)F)cc2)n1`, the inhibition at 50 µM in assay [1] amounted to 84.8%; in [2], 88.6%; in [8], 85.6%; in [11], 64.5%; in assay [14] it was 83.4%; in assay [16], 100%. The molecule further came in with an inhibition in assay [3] of 60%. Besides, the IC50 in assay [10] is 34 nM; in assay [15] it was 66 nM.
Turning to `FC(F)(F)c1ccc(Nc2nccc(-c3c(C(F)(F)F)nc4ccccn34)n2)cc1`, the inhibition at 50 µM amounted to 94.2% in [1]; 94.4% in assay [2]; 100% in assay [8]; 92% in assay [11]; 100% in [14]; 95% in assay [16]. Also, the IC50 worked out at 745 nM in [10] and 290 nM in [15].
As for `Cc1ccc(Nc2nccc(-c3cnc4ccccc4c3)n2)cc1`, the inhibition entry in assay [1] was “inactive”. Moreover, the inhibition at 50 µM came out at 30.3% in [2]; 87.7% in assay [8]; 59.5% in assay [11]; 100% in assay [14]; 46.3% in assay [16]. Also, the inhibition in [3] amounted to 73%. Besides, the midpoint of inhibition in assay [15], the IC50, lay at 50000 nM.
For `Nc1nccc(-c2c(C(F)(F)F)nc3ccccn23)n1`, the inhibition at 50 µM in [1] worked out at 56.3%; in assay [8], 92.2%; in [11], 74%; in assay [14], 100%; in assay [16] it was 71%. The IC50 in [10] worked out at 56500 nM; in [15], 53700 nM.
For the molecule `FC(F)(F)c1ccc(Nc2nccc(-c3ccnc4ccccc34)n2)cc1`, the inhibition entry in assay [1] was “inactive”. Besides, the inhibition at 50 µM amounted to 100% in assay [2]; 91.8% in assay [8]; 87.3% in [11]; 100% in [14]; 100% in assay [16]. For the same molecule, the figures for the IC50 in assay [10] and in assay [15] were 1720 nM and 1650 nM, respectively.
As to `Cc1nc2ccccn2c1-c1ccnc(Nc2ccc(C=O)s2)n1`, the inhibition at 50 µM stood at 88.1% in assay [1]; 85.4% in assay [2]; 57.8% in [8]; 49.5% in assay [11]; 75.9% in [14]; 100% in assay [16]. In assay [3], this molecule came in with an inhibition of 52%. Further, the Activity was 42.5% in [4]; 15.7% in assay [5]; 54.5% in assay [9]; 48% in [12]; 22.2% in assay [13]; 13.9% in assay [17]. In [6], the result was inactive. Further, the result in assay [7] was Active. For the same molecule, the IC50 came out at 1540 nM in assay [10] and 4270 nM in assay [15].
Regarding `Nc1nccc(-c2ccnc3ccccc23)n1`, the inhibition at 50 µM was determined as 9.4% in assay [1]; 100% in assay [8]; 77.4% in [11]; 100% in [14]; 78.2% in assay [16]. In assay [2], the inhibition entry is “inactive”. Besides, the figures for the IC50 in [10] and in [15] were greater than 50000 nM and 40200 nM, respectively.
Turning to `Cc1ccc(Nc2nccc(-c3c(C)nc4ccccn34)n2)cc1`, the inhibition at 50 µM turned out to be 89.4% in assay [1]; 95.2% in assay [2]; 100% in assay [8]; 94.2% in assay [11]; 88.5% in assay [14]; 100% in assay [16]. The molecule further yielded an inhibition in assay [3] of 59%. Also, the Activity in assay [4] was 4.7%; in assay [5], 25.3%; in assay [9] it was 60.8%; in assay [12], 77.5%; in [13], 14.7%; in assay [17] it was 20.9%. Further, in [6], the outcome was inactive. Moreover, the result in assay [7] was Active. The IC50 was 19.7 nM in assay [10] and 59 nM in assay [15].
On to `Cc1ccc(Nc2nccc(-c3c(C(F)(F)F)nc4ccccn34)n2)cc1`, for which the inhibition at 50 µM in assay [1], in assay [2], in assay [8], in [11], in assay [14] and in [16] was 100% each time. Also, the outcome in assay [6] was inactive. Moreover, the outcome in [7] was Active. Besides, the IC50 in assay [10] was determined as 175 nM; in assay [15] it was 44 nM.
For `Nc1nccc(-c2cnc3ccccc3c2)n1`, the inhibition entry in [1] and in [2] was “inactive” throughout. For the same molecule, the inhibition at 50 µM was 38.5% in [8], 31.9% in assay [11], 100% in assay [14] and 59.3% in assay [16]. The IC50 in [10] and in assay [15] was greater than 50000 nM throughout.
In the case of `Cn1cnc2c(NCc3ccccc3)nc(NCCO)nc21` [OLOMOUCINE], the Activity is given as 44.2% in [4]; 15.1% in assay [5]; 60.6% in [9]; 31.8% in assay [12]; 23.2% in assay [13]; 19.7% in assay [17].
As for `O=c1[nH]cc(F)c(=O)[nH]1` [FLUOROURACIL], the inhibition at 50 µM in assay [1] was determined as 73.7%; in [2], 71.3%; in assay [8] it was 64.2%; in [11], 45.4%; in assay [14], 65.1%; in assay [16], 70.5%.
Consider `FC(F)(F)c1ccc(Nc2nccc(-c3cnc4ccccc4c3)n2)cc1`, for which the inhibition entry in [1] was “inactive”. Also, the inhibition at 50 µM in assay [2] amounted to 24%; in assay [8] it was 49.8%; in [11] it was 22.9%; in [14], 80.9%; in [16], 35.4%. In [15], this molecule yielded an IC50 greater than 50000 nM.
